Experimental data from publication PMC10590554 (Drug Design, Development and Therapy, 2023).
Several values for one entry are separate records, joined by “and”; a condition that tells them apart may be missing. Identical values can stand only once. Like-named read-outs stand apart in the source and are kept apart here. Each block holds one molecule with its values, some of them ahead of it.

Legend:
[1] = with itraconazole, humans; cited from earlier work
[2] = with itraconazole, rats; cited from earlier work
[3] = cited from earlier work
[4] = type: in vivo, Sprague-Dawley rats; conditions: rats
Procedure, shortened: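 Male Sprague-Dawley rats (220–260 g), acclimatised one week, fasted 12 h with free water, n=7/group. Single dose of vehicle (0.5% CMC-Na), simvastatin 2 mg/kg or itraconazole 15 mg/kg, then erlotinib 12 mg/kg in 0.5% CMC-Na by oral gavage 30 min later. Tail-vein blood taken into heparin at 0–24 h; plasma assayed by UPLC-MS/MS with tinidazole IS. Mean ± SD; ANOVA with Dunnett; Tmax by Wilcoxon signed-rank.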

[5] = with ketoconazole (CYP3A4 inhibitor); cited from earlier work
CYP3A4 = conditions: human microsomes and cDNA expressed human CYP enzymes; cited from earlier work
[6] = after oral administration; cited from earlier work
[7] = with flavoured water; cited from earlier work
[8] = Stability of erlotinib in rat plasma; type: in vitro ADME; conditions: various storage conditions, QC 8 and 800 ng/mL
Procedure, shortened: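 Blank rat plasma spiked with erlotinib QC at 8 and 800 ng/mL, five replicates per level. Held at room temperature 4 h, at −80°C for 60 days, or through 3 freeze-thaw cycles; processed samples held 4°C 24 h. Acetonitrile-tinidazole protein precipitation, then UPLC-MS/MS against a 5–1000 ng/mL 1/x²-weighted curve. Accuracy taken as measured/theoretical concentration ×100%.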

[9] = co-administration with itraconazole; cited from earlier work
[10] = itraconazole group vs erlotinib alone group, P<0.05
[11] = itraconazole group vs erlotinib alone group, not significant
[12] = simvastatin group vs erlotinib alone group, P>0.05

Compound: CCc1nc(C(N)=O)c(Nc2ccc(N3CCC(N4CCN(C)CC4)CC3)c(OC)c2)nc1NC1CCOCC1 [gilteritinib]
- increase of exposure of gilteritinib [1]: 2.2 fold
- increase of exposure of gilteritinib [2]: 1.4 fold

- increase of AUC ([4]; 15 mg/kg itraconazole with 12 mg/kg erlotinib vs erlotinib alone, P<0.05): 32.3%
- decrease of CL/F [4, 10]: ~24.24% and 24.2%
- increase of AUC0-t [4, 10]: approximately 32.32%
- increase of AUC0-∞ [4, 10]: ~32.29%
- increase of Cmax [4, 10]: ~33.54% and 33.5%
- decrease of Vz/F [4, 11]: approximately 19.30%
- increase of t1/2 [4, 11]: ~5.33%
- AUC0-t, fold higher than erlotinib alone group ([4]; itraconazole group, P<0.05): approximately 1.32 fold
- AUC0-∞, fold higher than erlotinib alone group ([4]; itraconazole group, P<0.05): approximately 1.32 fold
- Cmax, fold higher than erlotinib alone group ([4]; itraconazole group, P<0.05): ~1.34 fold
- decrease of CL/F [4, 12]: approximately 6.06%
- increase of AUC0-∞ [4, 12]: ~9.50%
- increase of Cmax [4, 12]: ~3.80%
- increase of Vz/F [4, 12]: ~1.16%
- increase of t1/2 [4, 12]: ~7.56%
- Accuracy over all stability conditions [8]: 87.56–112.17%
Compound: C#Cc1cccc(Nc2ncnc3cc(OCCOC)c(OCCOC)cc23)c1 [Erlotinib, erlotinib]
- reduction of AUC of erlotinib ([3]; combined with tamoxifen vs single administration): 54%
- increase of AUC of erlotinib [5]: 86%
- increase of Cmax of erlotinib [5]: 102%
- share of metabolism by CYP3A4 (CYP3A4): 70%
- eliminated via urine and feces route [6]: 91%
- increase of AUC of erlotinib [7]: 200%
- increase of Cmax of erlotinib [7]: 95%

Compound: N#CC1(c2ccc(NC(=O)c3cccnc3NCc3ccncc3)cc2)CCCC1 [apatinib]
- reduction of CL/F of apatinib [9]: 40%

Compound: CC/C(=C(\c1ccccc1)c1ccc(OCCN(C)C)cc1)c1ccccc1 [tamoxifen]
- increase of Cmax of tamoxifen ([3]; combined with erlotinib vs single administration): 46%
